This passage reports IC50 and RF results from ChEMBL document CHEMBL1135652, “Novel soluble cationic trans-diaminedichloroplatinum(II) complexes that are active against cisplatin resistant ovarian cancer cell lines” (J Med Chem, 2002).

Where “and” joins values, the source holds several entries; their conditions need not be identical. Equal entries are not always repeated.

A word on the IC50: it is the point on the concentration scale where inhibition reaches its midpoint.

Experiment [1] deals with 41M. Description: cytotoxicity against 41M cells incubated for 24 hr in MTT assay. The experiment is classed as functional, cell-based, Homo sapiens. Put shortly: (§1)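 Cisplatin-sensitive/resistant ovarian cancer line pairs; platinum complexes dissolved in 10 mM NaClO4 in water (1 mg/mL stock, fresh), added to cultures at final 0–200 μM for 24 h. Survival by MTT, absorbance at 520 nm; IC50 (concentration giving 50% cell killing) taken from % survival vs concentration curves. Quadruplicate experiments.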
Background: Tetrazolium dyes change colour on reduction, which living cells bring about.

In experiment [2] the test system is 41M. Description: cytotoxicity against 41McisR cells incubated for 24 hr in MTT assay. The experiment is classed as functional, cell-based, Homo sapiens. Put shortly:
as §1

The subject of experiment [3] is A2780cisR. Description: cytotoxicity against A2780cisR cells incubated for 24 hr in MTT assay. Type of experiment: functional, cell-based, Homo sapiens. In a few lines: as §1
A further experiment has as its system A2780. The experiment in a line: cytotoxicity against A2780 cells incubated for 24 hr in MTT assay. Type of experiment: functional, cell-based, Homo sapiens. In a few lines:
as §1

Experiment [4] concerns CH1. Description: cytotoxicity against CH1cisR cells incubated for 24 hr in MTT assay. Type of experiment: functional, cell-based, Homo sapiens. In a few lines: as §1
Experiment [5] has as its system CH1. The experiment in a line: cytotoxicity against CH1 cells incubated for 24 hr in MTT assay. Type of experiment: functional, cell-based, Homo sapiens. In a few lines: as §1
The nature of experiment [6]: Resistant factor was measured as IC50 41M/ IC50 41McisR. The experiment is classed as functional.
Experiment [7] concerns A2780cisR. The experiment in a line: Resistant factor was measured as […]. Type of experiment: functional, cell-based.
Experiment [8] can be described thus: Resistant factor was measured as IC50 CH1/ IC50 CH1cisR. Type of experiment: functional.

In the case of CISPLATIN [listing 1 of 2 here], the IC50 stood at 26 µM in the experiment with 41M [1]; 107 µM in the experiment with 41M [2]; 38 µM with A2780cisR [3]; 2.2 µM with A2780; 23 µM with CH1 [4]; 6 µM in the experiment on CH1 [5].

On to CISPLATIN [listing 2 of 2 here], for which the RF came out at 4.1 in [6], 17.3 with A2780cisR [7] and 3.8 in experiment [8].

For the substance TRANSPLATIN, the IC50 in the experiment with 41M [1], in the experiment with 41M [2], in the experiment on A2780cisR [3], with A2780, in the experiment with CH1 [4] and with CH1 [5] was greater than 200 µM in each case.

In the case of “trans-ptcl2(IPA)(pz) [listing 1 of 2 here]”, the half-maximal inhibitory concentration (IC50) with 41M [1] is 38 µM; in the experiment with 41M [2], 122 µM; in the experiment on A2780cisR [3], 30 µM; with A2780 it was 14 µM; in the experiment on CH1 [4], 50 µM; with CH1 [5] it was 10 µM.

“trans-ptcl2(IPA)(pz) [listing 2 of 2 here]”: the RF in experiment [6] is 3.2; in the experiment on A2780cisR [7], 2.1; in [8], 5.

“trans-ptcl2(NH3)(pz) [listing 1 of 2 here]”: the IC50 is 52 µM and 46 µM in the experiment with 41M [1]; 155 µM and 112 µM in the experiment with 41M [2]; 44 µM and 25 µM in the experiment on A2780cisR [3]; 5 µM and 10 µM with A2780; 34 µM and 56 µM in the experiment on CH1 [4]; 12 µM and 28 µM with CH1 [5].

As to “trans-ptcl2(NH3)(pz) [listing 2 of 2 here]”, the RF in experiment [6] was 3 and 2.4; in experiment [8], 2.8 and 2.

Turning to “trans-ptcl2(n-butyl amine)(pz) [listing 1 of 2 here]”, the IC50 with 41M [1] amounted to 32 µM; in the experiment with 41M [2], 48 µM; with A2780cisR [3] it was 28 µM; with A2780, 16 µM; with CH1 [4] it was 19 µM; in the experiment on CH1 [5], 17 µM.

With “trans-ptcl2(n-butyl amine)(pz) [listing 2 of 2 here]”, the RF was found to be 1.5 in experiment [6], 1.8 with A2780cisR [7] and 1.1 in [8].

Regarding “trans-ptcl2(picoline)(pz) [listing 1 of 2 here]”, the IC50 was 45 µM in the experiment with 41M [1]; 147 µM with 41M [2]; 24 µM with A2780cisR [3]; 10 µM with A2780; 42 µM in the experiment on CH1 [4]; 16 µM in the experiment on CH1 [5].

As to “trans-ptcl2(picoline)(pz) [listing 2 of 2 here]”, the RF in experiment [6] was 3.3; with A2780cisR [7] it was 2.4; in [8], 2.6.

With “trans-ptcl2(pip)(pz) [listing 1 of 2 here]”, the IC50 with 41M [1] stood at 37 µM; in the experiment with 41M [2] it was 118 µM; in the experiment with A2780cisR [3] it was 64 µM; in the experiment on A2780 it was 18 µM; in the experiment on CH1 [4], 85 µM; in the experiment on CH1 [5] it was 22 µM.

As for “trans-ptcl2(pip)(pz) [listing 2 of 2 here]”, the RF was 3.2 in experiment [6], 3.6 in the experiment on A2780cisR [7] and 3.9 in [8].
